The results in this text go back to ChEMBL document CHEMBL4480369, “Discovery of 3-hydroxy-3-pyrrolin-2-one-based mPGES-1 inhibitors using a multi-step virtual screening protocol” (Medchemcomm, 2018).

Structures are written as SMILES.

Test [1] concerns the target T1, Prostaglandin E synthase (Homo sapiens) (UniProt O14684).
T1 sequence (whole entry): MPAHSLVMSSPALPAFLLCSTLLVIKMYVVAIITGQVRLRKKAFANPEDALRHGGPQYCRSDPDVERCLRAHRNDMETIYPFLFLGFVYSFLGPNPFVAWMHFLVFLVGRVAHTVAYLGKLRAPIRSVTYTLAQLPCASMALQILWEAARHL
Nature of the test: Inhibition of mPGES1 in IL1beta-stimulated human A549 cell microsomes assessed as residual activity at 10 uM using PGH2 as substrate preincubated for 15 mins followed by substrate addition and measured after 1 min by RP-HPLC analysis relative to control. A digest of the protocol:
(§1)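 mPGES-1 source was microsomes from A549 cells treated 48 h with IL-1β (1 ng ml–1), obtained by sonication and differential centrifugation (10 000×g, then 174 000×g, 4 °C). Microsomes diluted in 0.1 M potassium phosphate pH 7.4 with 2.5 mM glutathione. Compound or DMSO vehicle added for 15 min at 4 °C; 20 μM PGH2 then reacted 1 min at 4 °C. Stopped with FeCl2/citric acid containing 11β-PGE2; PGE2 measured by SPE and RP-HPLC.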

Test [2] has as its target T2, Polyunsaturated fatty acid 5-lipoxygenase (Homo sapiens) (UniProt P09917).
T2 sequence (whole entry): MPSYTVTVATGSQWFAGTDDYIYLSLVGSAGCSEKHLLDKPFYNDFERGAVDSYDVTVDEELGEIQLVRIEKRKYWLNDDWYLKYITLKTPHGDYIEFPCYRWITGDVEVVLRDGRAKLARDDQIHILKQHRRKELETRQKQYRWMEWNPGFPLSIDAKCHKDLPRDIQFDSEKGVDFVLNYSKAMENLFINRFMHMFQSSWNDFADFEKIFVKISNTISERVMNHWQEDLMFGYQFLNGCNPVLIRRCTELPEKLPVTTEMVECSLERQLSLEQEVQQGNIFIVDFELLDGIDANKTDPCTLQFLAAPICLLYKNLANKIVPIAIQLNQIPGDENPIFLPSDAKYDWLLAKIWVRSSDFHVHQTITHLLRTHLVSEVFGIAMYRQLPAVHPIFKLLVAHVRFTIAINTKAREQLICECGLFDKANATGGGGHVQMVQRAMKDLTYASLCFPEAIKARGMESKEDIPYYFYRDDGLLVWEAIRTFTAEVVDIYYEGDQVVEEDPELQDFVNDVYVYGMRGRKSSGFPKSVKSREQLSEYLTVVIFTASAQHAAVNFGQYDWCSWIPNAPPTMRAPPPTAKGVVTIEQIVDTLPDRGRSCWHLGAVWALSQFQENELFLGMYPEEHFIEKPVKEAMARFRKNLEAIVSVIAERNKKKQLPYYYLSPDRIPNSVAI
As to the kind of experiment: Inhibition of 5-LO in human neutrophils assessed as residual activity at 10 uM using arachidonic acid as substrate preincubated for 10 mins followed by substrate addition and measured after 10 mins by RP-HPLC analysis. An outline of the steps: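 Freshly isolated human peripheral-blood neutrophils at 5 × 10^6 cells per ml in PBS pH 7.4 with 1 mM CaCl2 and 1 mg mL–1 glucose. Cells pre-treated 10 min with compound in DMSO (final 0.1%). Stimulated with 2.5 μM Ca2+ ionophore A23187 plus 20 μM arachidonic acid for 10 min at 37 °C, then stopped on ice with methanol. After C18 solid-phase extraction, LTB4 all-trans isomers and 5-H(P)ETE quantified by RP-HPLC against PGB1 internal standard.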

In another test the target is T3, Prostaglandin E synthase (Homo sapiens, UniProt O14684).
T3 sequence (O14684 whole entry): T1 sequence (whole entry)
Nature of the test: Inhibition of mPGES1 in IL1beta-stimulated human A549 cell microsomes using PGH2 as substrate preincubated for 15 mins followed by substrate addition and measured after 1 min by RP-HPLC analysis. An outline of the steps: as §1

With `COc1ccc(C(=O)N/C(=C\c2ccc(-c3cccc(C(F)(F)F)c3)o2)C(=O)NC(C)(C)C)cc1`, the Activity in test [1] came out at 88.6%.

Turning to `CCOC(=O)C1CCCN(c2nc3c(C)cccn3c(=O)c2/C=C(\C#N)C(=O)NCc2ccccc2)C1` (configuration not stated), the Activity in test [1] came out at 86.8%.

On to `CCOc1ccc(C2C(C(=O)c3cc4ccccc4o3)=C(O)C(=O)N2c2nnc(SCc3ccc(Cl)cc3)s2)cc1OC` (configuration not stated), for which the Activity amounted to 92.5% in test [2] and 30.5% in test [1]. Also, the IC50 (usually the concentration at which inhibition is half-maximal) against Prostaglandin E synthase is 3700 nM.

For `CC(=O)N[C@H]1[C@H](Oc2ccc(Nc3nc(-c4ccc(Cl)cc4)nc4ccccc34)cc2)O[C@H](CO)[C@@H](O)[C@H]1O`, the Activity in test [1] stood at 80.1%.

Take `Cc1sc2ncn(CC(=O)Nc3ccc(Oc4ccccc4)cc3)c(=O)c2c1-c1ccccc1`: the Activity in test [1] was found to be 82.6%.

As for `O=C(C1=C(O)C(=O)N(c2ncc(S(=O)(=O)c3ccc([N+](=O)[O-])cc3)s2)C1c1cccc(Cl)c1)c1ccc(Cl)cc1` (configuration not stated), the Activity turned out to be 56.6% in test [2] and 25% in test [1]. Besides, half-maximal inhibition against Prostaglandin E synthase (IC50) was put at 1900 nM.

On to `CCOc1ccc(N2CC(c3nc4ccccc4n3CCOc3ccc(Cl)cc3)CC2=O)cc1` (configuration not stated), for which the Activity in test [1] was 65.3%.

Take `COc1ccc(C(=O)N/C(=C\c2ccc(-c3ccccc3Cl)o2)C(=O)NCCCO)cc1`: in test [1], the Activity was 72.1%.
